Rows were chosen to be rich in hits. Some 1.5% of all compounds tested hit in one or more screens of this group.
CendR NRP1 mod: modulators of CendR peptide binding to human neuropilin-1; FAM-RPARPAR peptide binding to NRP-1, fluorescence polarization; inhibition, % at 25 µM; AID 602438; 0.85% of 360,000 active; O14786;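 active = inhibition or corrected inhibition above about 18%, plus a signal ratio from 0.5 to 1.5, limit read from the data, passing the limit was not always enough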
FID counter: counter-screen for HCV NS3 helicase inhibitors: DNA intercalator displacement | inhibition, % at 7.9 µM | AID 1845 | 0.17% of 290,000 active | DNA fluorescent intercalator displacement, fluorescence; in the data active = inhibition above about 37%;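 note: 0% = vehicle and 100% = reference compound; higher means more ethidium bromide displaced from hairpin DNA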
MEX-5 binding: C. elegans MEX-5 TCR-2 RNA binding activity | MEX-5/FITC-TCR2 RNA binding, fluorescence polarization; active compounds read low | activity score (negative = inhibition of binding), % at 10 µM | 0.38% of 300,000 active | AID 1832;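 active = inhibition past about -25% in most replicates, and total fluorescence under double the plate's negative control median, limit read from the data; inconclusive = replicates evenly split on the limit, or fluorescence at least double controls; inactive = too little inhibition in most replicates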;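 note: 0% = DMSO and -100% = 5 µM competing unlabeled TCR2 RNA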
Target sequence (Q9XUB2 whole entry, looked up): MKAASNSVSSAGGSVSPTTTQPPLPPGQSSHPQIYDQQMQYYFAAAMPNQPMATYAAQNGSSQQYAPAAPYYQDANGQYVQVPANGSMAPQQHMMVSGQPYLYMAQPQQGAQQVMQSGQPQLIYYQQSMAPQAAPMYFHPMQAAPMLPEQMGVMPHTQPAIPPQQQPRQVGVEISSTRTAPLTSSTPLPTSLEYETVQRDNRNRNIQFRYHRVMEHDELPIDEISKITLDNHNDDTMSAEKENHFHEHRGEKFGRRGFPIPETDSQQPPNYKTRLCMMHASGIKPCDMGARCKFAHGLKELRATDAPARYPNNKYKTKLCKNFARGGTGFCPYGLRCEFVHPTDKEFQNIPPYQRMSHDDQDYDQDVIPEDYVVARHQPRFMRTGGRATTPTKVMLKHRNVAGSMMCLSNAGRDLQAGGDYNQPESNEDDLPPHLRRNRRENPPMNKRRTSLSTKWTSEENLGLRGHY
HCV core dimer: blocks dimerization of HCV core protein | TR-FRET GST/Flag-core106 dimerization, 1536-well | inhibition, % at 5 µM | 0.33% of 300,000 active;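 active = inhibition above the mean of all tested compounds plus 3 SD, set per screening campaign, cut at about 45% in these data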
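Material: Tagged HCV core106 pair (GST and Flag) | Amount: GST-core106 13.5 nM, Flag-core106 17 nM | Medium: KF-containing HEPES buffer, pH 7.45, DTT, CHAPS, BSA | Reagent: Eu donor and XL665 acceptor anti-tag antibodies | Schedule: 4 h at 22.5 °C | Technique: Time-resolved FRET, ex 340 nm, em 617 and 671 nm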
Active calls of the source: *; ? = inconclusive; . = no result shown.

SMILES | CendR NRP1 mod | FID counter | MEX-5 binding | HCV core dimer
O=c1nc2c(O)cccn2c2c1c(=O)[nH]c1ccccc12 | 48.0* | -4.6 | -26.3* | .
COc1cccc(/C=N/NC(=O)c2ccc(=O)[nH]n2)c1O | -1.9 | -2.7 | -35.0* | -1.6
c1coc(CNc2nc(N3CCCCC3)nc3ccccc23)c1 | -3.8 | 8.0 | 0.7 | -2.4
Cc1ccc(S(=O)(=O)N2C[C@H]3[C@H]4C(=O)N(c5ccccc5)C(=O)[C@H]4C[C@H](OC(=O)NC4CCCC4)[C@@]3(O)C2)cc1 | -12.5 | . | . | .
CC(C)c1ccc(C2C(C#N)=C(N)N3C(=C2C#N)Sc2ccccc23)cc1 (stereo unspecified) | . | -3.0 | -120.4* | -14.7
CC(=O)c1sc(N2CCOCC2)nc1-c1ccccc1 | 30.5* | 4.5 | -0.6 | 2.0
Cc1ccc(Cn2c(=N)n(CC(O)COc3ccccc3)c3ccccc32)cc1 (stereo unspecified) | 24.1* | 24.2 | 0.1 | 3.6
CN1CCN(CCCNC(=O)CN2C(=O)COc3ccccc32)CC1 | 0.0 | -2.2 | -1.9 | -5.0
COc1ccc(C)cc1NC(=O)c1cccc(C(=O)Nc2cc(C)ccc2OC)c1 | 33.0* | -28.9 | 1.7 | 5.1
Cc1cc2c(cc1C)-n1nnnc1C(N1CCN(C(=O)OCc3ccccc3)CC1)C(=O)N2 (stereo unspecified) | -4.0 | . | . | .
NC1=NC(=O)/C(=C\c2ccc(-c3ccc(Cl)cc3)o2)S1 | -13.6 | -17.2 | -5.0 | -19.1
N#Cc1ccc(CSc2nnc(NC(=O)C3CC(=O)N(c4ccc5c(c4)OCCO5)C3)s2)cc1 (stereo unspecified) | -2.4 | -30.8 | 1.4 | 64.3*
CCN(CC)C(=O)c1nc[nH]c1C(=O)N1CCc2ccccc2C1 | 14.3 | . | . | .
Cc1cccc(-c2n[nH]nc2C2=CC(=O)CC(C)(C)C2)c1 | -1.0 | . | . | .
O=C(Nc1cccc(C(=O)O)c1)Nc1cccc2ccccc12 | -0.2 | -5.0 | -1.6 | 9.0
COc1ccc(N2C(=O)c3ccccc3NC(=O)C2C(=O)Nc2ccc(N3CCOCC3)cc2)cc1 (stereo unspecified) | 8.6 | . | . | .
Cc1ccc(C(=O)CCS(=O)(=O)c2ccc(Cl)cc2)cc1 | 20.3* | -16.6 | -0.1 | -11.5
COc1ccc(CNC(=O)C2Cc3c(-c4ccccc4Oc4ccccc4)ccnc3O2)cc1OC (stereo unspecified) | -4.1 | . | . | .
NC(=O)Nc1ccc(Oc2c(F)c(F)c(F)c(F)c2F)cc1 | 39.7* | -2.5 | -1.5 | -4.0
CSCCC(NS(=O)(=O)c1ccccc1F)C(=O)N1CCCCCCC1 (stereo unspecified) | 26.6* | -39.7 | -1.4 | -5.7
CC(C)(C)OC(=O)NCc1ccc(CNC(=O)c2nc[nH]c2C(=O)N2CCc3ccccc3C2)cc1 | 34.7* | . | . | .
COc1ccc([N+](=O)[O-])cc1NC(=O)CSc1ncccn1 | -0.4 | 3.0 | 0.0 | 1.5
CSc1ncccc1C(=O)OCC(=O)Nc1ccc(C)c(S(=O)(=O)N2CCOCC2)c1 | 20.3* | . | . | .
COc1ccc(Cl)cc1Nc1nc(N)c2ccccc2n1 | 0.8 | 36.8* | -2.7 | -0.2
COc1ccc(C(=O)NC2CCN(C(=S)Nc3ccccc3C)CC2)cc1 | 19.0* | -1.7 | -0.5 | -3.1
SMILES | CendR NRP1 mod | FID counter | MEX-5 binding | HCV core dimer
COc1ccc(-c2cc(C(F)(F)F)nc(SCCC(=O)Nc3cc(C)on3)n2)cc1 | 9.3 | 1.7 | 1.7 | 6.8
CC1=C(C(=O)N(C(C)C)C(C)C)CC(CC(=O)NC2CC2)C(=O)N1Cc1ccc(F)cc1 (stereo unspecified) | 1.7 | . | . | .
COC(C[C@H](O)C[C@@H](O)[C@H](C)OCc1ccccc1)OC | 6.0 | . | -0.5 | .
CCCCN(C(=O)c1cccc(S(=O)(=O)N(CC)c2ccccc2)c1)c1c(N)n(CCCC)c(=O)[nH]c1=O | -7.5 | . | . | .
CC(C)N1CCC(C)(C(=O)Nc2ccccc2Oc2ccccc2)C1 (stereo unspecified) | 1.7 | . | . | .
O=C1CSC(=S)N1/N=C/c1cc(Br)c(O)c(Br)c1 | 140.4 | -10.2 | -32.8* | -20.4
Cc1cc(NC(=O)c2ccc(S(=O)(=O)Nc3ccccc3)cc2)no1 | 27.1* | -5.0 | 0.6 | -1.7
CCN(CC)c1ccc(C(=C2C=CC(=[N+](CC)CC)C=C2)c2ccccc2)cc1 | -1.1 | . | . | .
CC(C)(C)OC(=O)[C@H](CCCCN)NC(=O)c1nc[nH]c1C(=O)NCCCCCN | 21.0* | . | -2.3 | -0.4
COc1cccc(CN(C)S(=O)(=O)c2ccc3c(c2)OCCO3)c1 | 18.6* | . | . | .
COC(=O)C1=COC(C)C2CN3CCc4c([nH]c5cc(OC)c(OC)cc45)C3CC12 (stereo unspecified) | 143.9 | 0.2 | -35.4* | -7.2
COCCNC(=O)C1CCCN(C(=O)c2ccnc(Cl)c2)CC1 (stereo unspecified) | 19.4 | . | . | .
CCc1nc2ccc(C(=O)NCCc3ccc(OC)c(OC)c3)cc2nc1CC | 4.9 | -57.5 | -0.1 | -2.0
CC(C)c1cc(Nc2cccc(O)c2)cc(C(C)C)c1O | . | -6.4 | -1.0 | 53.0*
CC(C)(C)OC(=O)NCCCCCNC(=O)c1nc[nH]c1C(=O)N1CCc2ccccc2C1 | 2.4 | . | . | .
Cc1cccc(C(=O)NC2CCN(C(=S)NCc3ccco3)CC2)c1 | 18.2 | -4.4 | -2.7 | 0.3
CN(C)CCCN(Cc1cc2cc3c(cc2[nH]c1=O)OCO3)C(=S)Nc1ccccc1 | 1.4 | 47.4* | -0.4 | -2.6
Cc1ccc(-n2nnnc2SCC(=O)Nc2ccc(N3CCN(C)CC3)cc2)c(C)c1 | 7.9 | 19.9 | -0.3 | -5.1
C/C(=N\Nc1nc(-c2cc(C)ccc2C)cs1)c1cc2ccccc2oc1=O | -4.6 | -7.0 | 2.8 | 57.0*
CC(C)(C)OC(=O)[C@H](Cc1ccccc1)NC(=O)c1nc[nH]c1C(=O)N1CCN(C(=O)OC(C)(C)C)CC1 | 26.7* | -49.2 | 0.9 | 10.9
CCC(C)(NC=O)C(=O)Nc1c(C)cccc1C (stereo unspecified) | 25.8* | 3.3 | -2.8 | -0.4
O=C(Nc1ccc2c(c1)OCCO2)C(c1ccccc1)n1c(=O)c(-c2ccco2)nc2ccccc21 (stereo unspecified) | -22.3 | . | . | .
C=CCN(C(=O)c1csnn1)C(C(=O)NCc1ccccc1)c1ccccc1F (stereo unspecified) | 6.9 | -24.7 | -0.6 | -0.2
CN(C(=O)c1cccc(NC(=O)Cc2ccc(NC(=O)C3CCCN(C(=O)C4CC4)C3)cc2)c1)C1CCC1 (stereo unspecified) | -1.0 | . | . | .
CC1CCN(S(=O)(=O)c2ccc3c(c2)N(CC(=O)NCCCN2CC(C)CC(C)C2)C(=O)CS3)CC1 (stereo unspecified) | 7.4 | 18.6 | 0.6 | -5.3
C[C@H](CO)N1C[C@H](C)[C@@H](CN(C)S(=O)(=O)c2ccccc2)Oc2ccc(NC(=O)NC3CCCCC3)cc2C1=O | 12.4 | . | . | .
Cc1cnc(C(=O)N(c2ccc(N3CCOCC3)cc2)C2C(=O)Nc3ccccc3N=C2c2ccc3c(c2)OCO3)cn1 (stereo unspecified) | 4.7 | . | . | .
CCn1cc(C(=O)NCc2ccco2)c(=O)c2cc(F)c(N3CCN(C(=O)c4ccco4)CC3)cc21 | -18.0 | -24.0 | 4.0 | 55.9*
